# According to ChEMBL document CHEMBL3414473:
# Calls of active or inactive are those of the source. The rule behind the calls is not given here.
# Key:
# PrEC = experiment: Antiproliferative activity against human PrEC cells assessed as suppression of cell viability after 24 hrs by MTT assay in serum free medium; format: cell-based
# [1] = target: RAC-alpha serine/threonine-protein kinase (Homo sapiens, UniProt P31749); experiment: Binding affinity to GST-tagged PH domain of AKT (unknown origin) by surface Plasmon resonance spectroscopy
# Chain of RAC-alpha serine/threonine-protein kinase (P31749 whole entry, the tested form may be a part): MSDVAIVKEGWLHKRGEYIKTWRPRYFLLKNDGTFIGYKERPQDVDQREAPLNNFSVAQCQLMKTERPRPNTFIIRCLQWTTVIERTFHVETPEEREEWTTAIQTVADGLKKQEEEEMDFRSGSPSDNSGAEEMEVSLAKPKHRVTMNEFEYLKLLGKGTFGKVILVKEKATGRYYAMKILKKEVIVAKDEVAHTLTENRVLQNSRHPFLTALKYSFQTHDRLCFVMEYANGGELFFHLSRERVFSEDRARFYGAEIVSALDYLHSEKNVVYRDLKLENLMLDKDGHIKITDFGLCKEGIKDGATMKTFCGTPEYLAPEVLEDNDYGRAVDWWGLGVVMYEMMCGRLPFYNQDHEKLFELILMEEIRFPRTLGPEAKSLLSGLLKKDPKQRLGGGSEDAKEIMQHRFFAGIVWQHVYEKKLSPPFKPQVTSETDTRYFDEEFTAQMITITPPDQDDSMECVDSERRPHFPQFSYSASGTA
# Method in brief: (§1)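 SPR: GST-tagged PH domain fusion protein immobilized on CM5 chip by amine coupling to about 17000 RU. Analyte injected at 1–20 µM at 30 µL/min; DMSO in samples and running buffer ≤1% (v/v). Kd obtained from sensorgram fitting.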
# LNCaP [2] = experiment: Antiproliferative activity against human LNCAP cells assessed as suppression of cell viability after 24 hrs by MTT assay; format: functional, cell-based
# Method in brief: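 LNCaP cells seeded at 5000/well on poly-L-lysine-coated plates in 10% FBS; 24 h later exposed to agents in serum-free medium for 24 h. Viability expressed as percent of vehicle control; IC50 derived.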
# PC-3 [3] = experiment: Antiproliferative activity against human PTEN-negative PC3 cells assessed as suppression of cell viability after 24 hrs by MTT assay in serum free medium; format: functional, cell-based
# LNCaP [4] = experiment: Induction of Akt localization to human LNCAP cell membrane at 10 uM after 24 hrs by immunofluorescence staining analysis; format: functional, cell-based
# Method in brief: (§2)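 LNCaP cells on poly-L-lysine-coated surfaces, treated in serum-free medium for 24 h. Fixed in 4% formaldehyde, permeabilized with 0.1% Triton X-100, blocked in 1% FBS, primary antibody (1:300) overnight, then Alexa Fluor secondary 2 h; DAPI nuclei; confocal imaging with cross-sectional fluorescence intensity analysis.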
# PC-3 [5] = experiment: In vivo antitumor efficacy in human PC3 cells xenografted athymic nude mouse assessed as decrease in phosphorylation of Akt at Ser473 in tumor at 100 mg/kg, po for 21 days relative to vehicle treated control; format: functional, organism-based; design: dose 100 mg/kg
# Method in brief: (§3)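 Athymic nude mice given PC-3 cells sc (1 × 10⁶ per mouse); at about 50 mm³, randomized (n = 7) and dosed once daily for 21 days either ip at 50 mg/kg (vehicle saline/PEG400/DMSO/Tween 80, 65:20:10:5) or by oral gavage at 100 mg/kg (vehicle 0.5% methylcellulose/0.1% Tween 80 in water). Tumor volume measured weekly by calipers (width² × length × 0.52); phospho-proteins checked by Western blotting of tumor lysates.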
# LNCaP [6] = experiment: Induction of PHLPP1 localization to human LNCAP cell membrane at 10 uM after 24 hrs by immunofluorescence staining analysis; format: functional, cell-based; method in brief: as §2
# PC-3 [7] = experiment: In vivo antitumor efficacy in human PC3 cells xenografted athymic nude mouse assessed as inhibition of tumor growth at 100 mg/kg, po for 21 days relative to vehicle treated control; format: functional, organism-based; design: dose 100 mg/kg; method in brief: as §3
# [8] = target: T1, PH domain leucine-rich repeat-containing protein phosphatase 1 (Homo sapiens, UniProt O60346); experiment: Inhibition of PHLPP1-mediated reduction in phosphorylation of Akt at Thr308 in human PC3 cells after 24 hrs by Western blot analysis; format: cell-based; conditions: PC-3
# T1 sequence (O60346 whole entry, the tested form may be a part): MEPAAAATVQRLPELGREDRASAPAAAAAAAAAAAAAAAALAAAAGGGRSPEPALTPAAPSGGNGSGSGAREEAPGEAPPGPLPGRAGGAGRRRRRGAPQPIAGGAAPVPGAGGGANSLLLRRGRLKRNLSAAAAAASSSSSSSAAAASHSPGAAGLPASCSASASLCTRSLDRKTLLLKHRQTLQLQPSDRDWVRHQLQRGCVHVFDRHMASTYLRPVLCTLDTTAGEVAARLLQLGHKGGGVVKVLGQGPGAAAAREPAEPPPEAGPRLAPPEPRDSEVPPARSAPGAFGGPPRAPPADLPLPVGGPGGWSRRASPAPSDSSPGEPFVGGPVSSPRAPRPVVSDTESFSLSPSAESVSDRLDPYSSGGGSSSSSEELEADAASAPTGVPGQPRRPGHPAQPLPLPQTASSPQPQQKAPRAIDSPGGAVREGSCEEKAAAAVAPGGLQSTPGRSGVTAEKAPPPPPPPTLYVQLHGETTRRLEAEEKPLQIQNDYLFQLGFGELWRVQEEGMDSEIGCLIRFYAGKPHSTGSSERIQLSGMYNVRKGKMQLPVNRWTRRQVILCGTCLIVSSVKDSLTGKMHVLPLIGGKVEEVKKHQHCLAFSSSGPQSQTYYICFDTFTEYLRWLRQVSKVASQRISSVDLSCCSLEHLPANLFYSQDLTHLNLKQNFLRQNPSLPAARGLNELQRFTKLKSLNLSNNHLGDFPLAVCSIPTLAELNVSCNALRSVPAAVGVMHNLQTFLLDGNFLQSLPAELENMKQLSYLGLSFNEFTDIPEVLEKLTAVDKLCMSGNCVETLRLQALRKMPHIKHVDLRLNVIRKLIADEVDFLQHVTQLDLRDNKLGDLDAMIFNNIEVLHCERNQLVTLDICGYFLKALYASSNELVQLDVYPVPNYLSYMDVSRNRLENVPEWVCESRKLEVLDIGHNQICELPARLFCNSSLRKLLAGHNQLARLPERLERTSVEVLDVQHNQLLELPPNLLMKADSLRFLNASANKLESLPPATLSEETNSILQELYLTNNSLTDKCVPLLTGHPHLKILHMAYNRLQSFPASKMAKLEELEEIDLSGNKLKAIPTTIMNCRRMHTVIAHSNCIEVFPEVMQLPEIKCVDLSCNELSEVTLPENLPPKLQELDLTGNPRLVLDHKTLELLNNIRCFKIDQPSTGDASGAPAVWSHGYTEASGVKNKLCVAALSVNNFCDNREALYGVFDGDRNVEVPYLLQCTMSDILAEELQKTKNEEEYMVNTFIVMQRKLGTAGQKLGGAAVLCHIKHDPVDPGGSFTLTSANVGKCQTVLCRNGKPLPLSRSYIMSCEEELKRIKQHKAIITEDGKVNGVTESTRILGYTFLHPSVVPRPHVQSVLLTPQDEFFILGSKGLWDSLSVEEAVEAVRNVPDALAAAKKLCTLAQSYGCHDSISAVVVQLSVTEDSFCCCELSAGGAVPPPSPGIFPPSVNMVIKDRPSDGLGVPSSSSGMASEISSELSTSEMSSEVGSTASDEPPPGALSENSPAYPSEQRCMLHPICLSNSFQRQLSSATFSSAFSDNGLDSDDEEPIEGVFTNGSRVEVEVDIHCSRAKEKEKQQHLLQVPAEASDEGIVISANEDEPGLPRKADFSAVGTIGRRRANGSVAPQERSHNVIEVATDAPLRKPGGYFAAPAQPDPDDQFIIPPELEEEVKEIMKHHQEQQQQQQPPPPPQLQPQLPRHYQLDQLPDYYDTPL
# Method in brief: (§4)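 LNCaP or PC-3 cells treated at various concentrations for 24 h in serum-free medium. Lysed in SDS buffer (50 mM Tris pH 8, 10 mM EDTA, 1% SDS, protease inhibitors); equal protein run on SDS-PAGE and transferred to nitrocellulose. Primary antibodies 1:1000 overnight at 4 °C, HRP secondary 1:2000; detected by ECL.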
# PC-3 [9] = experiment: In vivo antitumor efficacy in human PC3 cells xenografted athymic nude mouse assessed as decrease in phosphorylation of IKK in tumor at 100 mg/kg, po for 21 days relative to vehicle treated control; format: functional, organism-based; design: dose 100 mg/kg; method in brief: as §3
# PC-3 [10] = experiment: In vivo antitumor efficacy in human PC3 cells xenografted athymic nude mouse assessed as decrease in phosphorylation of Akt at Thr308 in tumor at 100 mg/kg, po for 21 days relative to vehicle treated control; format: functional, organism-based; design: dose 100 mg/kg; method in brief: as §3
# PC-3 [11] = experiment: In vivo antitumor efficacy in human PC3 cells xenografted athymic nude mouse assessed as inhibition of tumor growth at 50 mg/kg, ip for 21 days relative to vehicle treated control; format: functional, organism-based; design: dose 50 mg/kg; method in brief: as §3
# [12] = target: T1, PH domain leucine-rich repeat-containing protein phosphatase 1; experiment: Inhibition of PHLPP1-mediated reduction in phosphorylation of MDM2 in human PC3 cells after 24 hrs by Western blot analysis; format: cell-based; conditions: PC-3; method in brief: as §4
# [13] = target: T1, PH domain leucine-rich repeat-containing protein phosphatase 1; experiment: Inhibition of PHLPP1-mediated reduction in phosphorylation of MDM2 in human LNCAP cells after 24 hrs by Western blot analysis; format: cell-based; method in brief: as §4
# [14] = target: T1, PH domain leucine-rich repeat-containing protein phosphatase 1; experiment: Inhibition of PHLPP1-mediated reduction in phosphorylation of IKK in human LNCAP cells after 24 hrs by Western blot analysis; format: cell-based; method in brief: as §4
# [15] = target: T1, PH domain leucine-rich repeat-containing protein phosphatase 1; experiment: Inhibition of PHLPP1-mediated reduction in phosphorylation of Akt at Ser473 in human PC3 cells after 24 hrs by Western blot analysis; format: cell-based; conditions: PC-3; method in brief: as §4
# [16] = target: T1, PH domain leucine-rich repeat-containing protein phosphatase 1; experiment: Inhibition of PHLPP1-mediated reduction in phosphorylation of IKK in human PC3 cells after 24 hrs by Western blot analysis; format: cell-based; conditions: PC-3; method in brief: as §4
# [17] = target: T1, PH domain leucine-rich repeat-containing protein phosphatase 1; experiment: Inhibition of PHLPP1-mediated reduction in phosphorylation of Akt at Thr308 in human LNCAP cells after 24 hrs by Western blot analysis; format: cell-based; method in brief: as §4
# [18] = target: T1, PH domain leucine-rich repeat-containing protein phosphatase 1; experiment: Inhibition of PHLPP1-mediated reduction in phosphorylation of Akt at Ser473 in human LNCAP cells after 24 hrs by Western blot analysis; format: cell-based; method in brief: as §4
# LNCaP [19] = experiment: Induction of Akt-PHLPP1 complex to human LNCAP cell membrane after 24 hrs by immunofluorescence staining analysis; format: functional, cell-based
# PC-3 [20] = experiment: In vivo antitumor efficacy in human PC3 cells xenografted athymic nude mouse assessed as decrease in phosphorylation of MDM2 in tumor at 100 mg/kg, po for 21 days relative to vehicle treated control; format: functional, organism-based; design: dose 100 mg/kg; method in brief: as §3
# [21] = target: T2, 3-phosphoinositide-dependent protein kinase 1 (Homo sapiens, UniProt O15530); experiment: Binding affinity to GST-tagged PH domain of PDK1 (unknown origin) by surface Plasmon resonance spectroscopy; method in brief: as §1
# T2 sequence (O15530 whole entry): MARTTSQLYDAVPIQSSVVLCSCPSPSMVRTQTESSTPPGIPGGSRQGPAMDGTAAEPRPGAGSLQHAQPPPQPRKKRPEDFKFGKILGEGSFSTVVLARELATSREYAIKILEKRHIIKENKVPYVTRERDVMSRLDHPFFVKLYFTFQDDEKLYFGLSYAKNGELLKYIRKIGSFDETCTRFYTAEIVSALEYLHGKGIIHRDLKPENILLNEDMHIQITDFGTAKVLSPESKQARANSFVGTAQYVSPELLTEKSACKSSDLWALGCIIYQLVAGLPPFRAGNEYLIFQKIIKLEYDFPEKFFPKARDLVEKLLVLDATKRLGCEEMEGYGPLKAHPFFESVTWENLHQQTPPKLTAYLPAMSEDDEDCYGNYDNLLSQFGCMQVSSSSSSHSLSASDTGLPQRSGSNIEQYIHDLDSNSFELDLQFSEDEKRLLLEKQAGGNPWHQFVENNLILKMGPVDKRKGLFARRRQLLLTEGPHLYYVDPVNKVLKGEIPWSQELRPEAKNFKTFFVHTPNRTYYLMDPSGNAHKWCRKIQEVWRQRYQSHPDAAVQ
# LNCaP [22] = experiment: Induction of PHLPP1 localization to human LNCAP cell membrane at 5 uM after 24 hrs by immunofluorescence staining analysis; format: functional, cell-based; method in brief: as §2
# [23] = target: T1, PH domain leucine-rich repeat-containing protein phosphatase 1; experiment: Binding affinity to GST-tagged PH domain of PHLPP1 (unknown origin) by surface Plasmon resonance spectroscopy; method in brief: as §1
# LNCaP [24] = experiment: Induction of Akt localization to human LNCAP cell membrane at 5 uM after 24 hrs by immunofluorescence staining analysis; format: functional, cell-based; method in brief: as §2
# Scaffold protein ILK = target: T3, Scaffold protein ILK (Homo sapiens, UniProt Q13418); experiment: Binding affinity to GST-tagged PH domain of ILK (unknown origin) by surface Plasmon resonance spectroscopy; method in brief: as §1
# T3 sequence (Q13418 whole entry): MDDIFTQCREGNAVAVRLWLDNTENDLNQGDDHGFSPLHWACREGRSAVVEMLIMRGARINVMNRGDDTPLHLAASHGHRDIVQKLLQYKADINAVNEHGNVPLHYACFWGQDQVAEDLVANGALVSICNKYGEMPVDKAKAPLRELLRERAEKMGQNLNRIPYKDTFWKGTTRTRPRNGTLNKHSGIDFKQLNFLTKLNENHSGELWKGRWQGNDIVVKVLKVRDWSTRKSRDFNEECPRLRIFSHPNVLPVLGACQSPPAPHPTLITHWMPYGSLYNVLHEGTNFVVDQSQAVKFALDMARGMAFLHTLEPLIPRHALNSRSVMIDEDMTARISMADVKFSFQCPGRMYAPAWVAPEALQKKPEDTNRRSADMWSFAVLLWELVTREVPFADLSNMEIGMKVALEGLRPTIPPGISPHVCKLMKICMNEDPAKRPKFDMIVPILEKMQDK
smiles,measurement,setting,value
COc1cc2c(c(C)c1C)OC(C)(CCCC(C)C)CC2 (centres undefined),Activity,PrEC,Non-toxic
same,Kd,[1],8500 nM
same,IC50,LNCaP [2],> 30 µM
same,Activity,PC-3 [3],inactive
CC(C)CCCC1(C)CCc2cc(O)cc(Br)c2O1 (centres undefined),Kd,[1],390 nM
same,IC50,LNCaP [2],8 µM
CC(C)CCCC1(C)CCc2cc(O)ccc2O1 (centres undefined),Kd,[1],350 nM
same,IC50,LNCaP [2],10 µM
Cc1c(O)cc2c(c1C)OC(C)(CCCC(C)C)CC2 (racemic),Kd,[1],520 nM
CC(C)CCCC1(C)CCc2cc(O)cc(F)c2O1 (centres undefined),Kd,[1],340 nM
same,IC50,LNCaP [2],9 µM
Cc1c(O)cc2c(c1C)OC(C)(CCCC(C)C)CC2=O (centres undefined),Kd,[1],410 nM
COc1cc(O)cc2c1OC(C)(CCCC(C)C)CC2 (centres undefined),Kd,[1],1880 nM
same,IC50,LNCaP [2],26 µM
Cc1c(O)cc2c(c1C)O[C@](C)(CCC[C@H](C)CCC[C@H](C)CCCC(C)C)CC2 [GAMMA-TOCOPHEROL],IC50,LNCaP [2],> 100 µM
CC(C)CCCC1(C)CCc2ccc(O)c(O)c2O1 (centres undefined),Kd,[1],980 nM
same,IC50,LNCaP [2],23 µM
CC(C)CCCC1(C)CCc2cc(N)ccc2O1 (centres undefined),Kd,[1],210 nM
same,IC50,LNCaP [2],> 30 µM
CC(C)CCCC1(C)CCc2c(O)cccc2O1 (centres undefined),Kd,[1],340 nM
same,IC50,LNCaP [2],11 µM
CC(C)CCCC1(C)CCc2cc(O)cc(O)c2O1 (centres undefined),Kd,[1],1180 nM
same,IC50,LNCaP [2],27 µM
Cc1c(O)cc2c(c1C)O[C@](C)(CCCC(C)C)CC2,Activity,LNCaP [4],Active
same,Activity,PrEC,Non-toxic
same,Activity,PC-3 [5],inactive
same,Activity,LNCaP [6],Active
same,Activity,PC-3 [7],inactive
same,inhibition,[8],inactive
same,Activity,PC-3 [9],inactive
same,inhibition,PC-3 [10],inactive
same,Activity,PC-3 [11],Active
same,inhibition,[12],Dose-dependent effect
same,inhibition,[13],Dose-dependent effect
same,inhibition,[14],Dose-dependent effect
same,inhibition,[15],Dose-dependent effect
same,inhibition,[16],Dose-dependent effect
same,inhibition,[17],inactive
same,inhibition,[18],Dose-dependent effect
same,Activity,LNCaP [19],Dose-dependent effect
same,Activity,PC-3 [20],inactive
Cc1cc(O)cc2c1OC(C)(CCCC(C)C)CC2=O (centres undefined),Kd,[1],320 nM
same,IC50,LNCaP [2],18 µM
CC(C)CCCC1(C)CCc2cc(O)cc(C(F)(F)F)c2O1 (centres undefined),Kd,[1],450 nM
same,IC50,LNCaP [2],8 µM
CC(C)CCCC1(C)CCc2cc(S(N)(=O)=O)cc(Br)c2O1 (centres undefined),Activity,PrEC,Non-toxic
same,Kd,[21],11.1 µM
same,inhibition,[8],inactive
same,Activity,LNCaP [22],Active
same,Kd,[1],220 nM
same,inhibition,[12],Dose-dependent effect
same,inhibition,[13],Dose-dependent effect
same,inhibition,[14],Dose-dependent effect
same,IC50,LNCaP [2],4.5 µM
same,Kd,[23],690 nM
same,inhibition,[15],Dose-dependent effect
same,inhibition,[16],Dose-dependent effect
same,Activity,LNCaP [24],Active
same,Activity,PC-3 [3],Active
same,inhibition,[17],inactive
same,Kd,Scaffold protein ILK,13.1 µM
same,inhibition,[18],Dose-dependent effect
CC(C)CCCC1(C)CC(=O)c2cc(O)ccc2O1 (centres undefined),Kd,[1],280 nM
same,IC50,LNCaP [2],> 30 µM
Cc1cc(O)cc2c1NC(C)(CCCC(C)C)CC2 (centres undefined),Kd,[1],30 nM
same,IC50,LNCaP [2],10 µM
Cc1cc(O)cc2c1OC(C)(CCCC(C)C)CC2 (centres undefined),Kd,[1],410 nM
same,IC50,LNCaP [2],7.5 µM
CC(C)CCCC1(C)CCc2cc(S(N)(=O)=O)cc(F)c2O1 (centres undefined),Activity,LNCaP [4],inactive
same,Activity,LNCaP [6],inactive
same,Kd,[1],350 nM
same,IC50,LNCaP [2],20 µM
same,inhibition,[15],inactive
same,inhibition,[18],inactive
